Measured values gathered from unrelated publications.
Lines come from different studies, so protocols differ.
Organism: Staphylococcus epidermidis
Observed: microbial growth

CC(C)Oc1c(NC(=O)c2ccc(NC(=O)[C@H](CC(N)=O)NC(=O)c3ccc(NC(=O)c4ccc(C#N)s4)cc3)cc2)ccc(C(=O)Nc2ccc(C(=O)O)cc2)c1O  MIC (DSM28765): 0.5 µg/mL
O=C(O)CN1C(=O)/C(=C/c2c3ccccc3c(-c3ccc(N(c4ccccc4)c4ccccc4)cc3)c3ccccc23)SC1=S  MIC (broth dilution; ATCC12228): > 1000 µg/mL
NCCCC[C@H](N)C(=O)Nc1ccc(-n2nc(C(F)(F)F)cc2-c2ccc3c(c2)Nc2ccccc2S3)cc1  MIC (broth dilution; ATCC35984; 24 h): 4 µg/mL
CC(C)Oc1c(-n2cc(-c3ccc(NC(=O)C(CC(N)=O)NC(=O)c4ccc(NC(=O)c5ccc(C#N)cc5)cc4)cc3)nn2)ccc(C(=O)Nc2ccc(C(=O)O)cc2)c1O (centres unmarked)  MIC (DSM28765): 0.125 µg/mL
O=C(Nc1ncc([N+](=O)[O-])s1)C1CCCCC1  MIC (broth dilution): 31.3 µM
CC(C)Oc1c(NC(=O)c2ccc(NC(=O)c3ccc(NC(=O)[C@H](CC(N)=O)NC(=O)c4ccc(NC(=O)c5ccc(C#N)s5)cc4)cc3)c(OC(C)C)c2O)ccc(C(=O)O)c1O  MIC (DSM28765): ≤ 0.03 µg/mL
CC[C@H]1OC(=O)[C@H](C)[C@@H](O[C@H]2C[C@@](C)(OC)[C@@H](O)[C@H](C)O2)[C@H](C)[C@@H](O[C@@H]2O[C@H](C)C[C@H](N(C)C)[C@H]2O)[C@](C)(O)C[C@@H](C)C(=O)[C@H](C)[C@@H](O)[C@]1(C)O  MIC (broth dilution; 12228): 0.78 µM
CN[C@H](CC(C)C)C(=O)N[C@H]1C(=O)N[C@@H](CC(N)=O)C(=O)N[C@H]2C(=O)N[C@H]3C(=O)N[C@H](C(=O)N[C@H](C(=O)O)c4cc(O)cc(O)c4-c4cc3ccc4O)[C@H](O)c3ccc(c(Cl)c3)Oc3cc2cc(c3O[C@@H]2O[C@H](CO)[C@@H](O)[C@H](O)[C@H]2O[C@H]2C[C@](C)(N)[C@H](O)[C@H](C)O2)Oc2ccc(cc2Cl)[C@H]1O  MIC (broth dilution; ATCC12228): 0.98 µg/mL
NCCCC[C@H](N)C(=O)Nc1ccc(-n2nc(C(F)(F)F)cc2-c2ccc3c(ccc4ccccc43)c2)cc1  MIC (broth dilution; ATCC35984; 24 h): 4 µg/mL
O=C(O)CN1C(=O)/C(=C/c2c3ccccc3c(-c3ccc(N(c4ccccc4)c4ccccc4)cc3)c3ccccc23)NC1=S  MIC (broth dilution; ATCC12228): > 1000 µg/mL
NC[C@H]1O[C@H](O[C@H]2[C@H](O)[C@@H](O[C@H]3O[C@H](CO)[C@@H](O)[C@H](N)[C@H]3O)[C@H](N)C[C@@H]2N)[C@H](N)C[C@@H]1O  MIC (broth dilution; 12228): 0.78 µM
